14 compounds from ChEMBL document CHEMBL1138098, “Novel 1,4-benzodiazepine-2,5-diones as Hdm2 antagonists with improved cellular activity” (Bioorg Med Chem Lett, 2006) can be followed below.

As a reminder, the IC50 is the concentration needed to halve the response being measured. A higher IC50 goes with weaker potency in that assay.

Test [1] deals with JAR. Put plainly: Induction of PIG3 production in JAR cells at 3.3 uM. Format: functional, Homo sapiens. Summed up: (§1)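 JAR cells were treated with compound at 1.1, 3.3, 10 or 30 μM. PIG-3 protein was measured by ELISA and normalized to cellular protein, reported as ng/mg.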
Test [2] relates to JAR. Put plainly: Induction of PIG3 production in JAR cells at 1.1 uM. Type of test: functional, Homo sapiens. The method, boiled down: as §1
Test [3] has as its system JAR. Put plainly: Induction of PIG3 production in JAR cells at 10 uM. Format: functional, Homo sapiens. The method, boiled down:
as §1

Test [4] concerns the target E3 ubiquitin-protein ligase Mdm2 (Homo sapiens, UniProt Q00987). Put plainly: Inhibition of p53-Hdm2 interaction by FP assay.
The test system of test [5] is JAR. Put plainly: Induction of PIG3 production in JAR cells at 30 uM. Format: functional, Homo sapiens. Summed up:
as §1

E3 ubiquitin-protein ligase Mdm2, sequence (Q00987 whole entry): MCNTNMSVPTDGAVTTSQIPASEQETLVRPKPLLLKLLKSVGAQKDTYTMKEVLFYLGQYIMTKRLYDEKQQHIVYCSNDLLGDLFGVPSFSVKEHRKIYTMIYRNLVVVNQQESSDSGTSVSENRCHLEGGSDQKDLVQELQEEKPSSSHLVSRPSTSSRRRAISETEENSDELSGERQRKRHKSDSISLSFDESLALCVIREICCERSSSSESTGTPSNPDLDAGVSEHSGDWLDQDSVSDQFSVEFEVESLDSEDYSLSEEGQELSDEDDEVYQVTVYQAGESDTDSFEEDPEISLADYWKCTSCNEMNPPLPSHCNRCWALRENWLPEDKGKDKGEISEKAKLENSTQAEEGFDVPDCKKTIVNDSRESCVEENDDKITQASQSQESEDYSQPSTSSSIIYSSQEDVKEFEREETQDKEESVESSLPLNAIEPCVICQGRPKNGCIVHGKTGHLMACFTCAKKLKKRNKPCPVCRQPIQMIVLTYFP

For the compound `CC(c1ccc(Cl)cc1N)N1C(=O)c2cc(I)ccc2N(CCCCC(=O)O)C(=O)[C@@H]1c1ccc(Cl)cc1` (stereo not given in full), the results for the Activity with JAR [1] and in the test on JAR [2] were 77 ng/mg and 44 ng/mg, respectively.
For the compound `COCCOCCN1C(=O)[C@H](c2ccc(Cl)cc2)N([C@H](C)c2ccc(Cl)cc2N)C(=O)c2cc(I)ccc21`, the Activity came out at 375 ng/mg in the test with JAR [3], 218 ng/mg with JAR [1] and 78 ng/mg in the test on JAR [2].
For `Nc1cc(Cl)ccc1CN1C(=O)c2cc(I)ccc2N(CCCCC(=O)O)C(=O)[C@@H]1c1ccc(Cl)cc1`, the Activity is 196 ng/mg with JAR [3], 74 ng/mg with JAR [1] and 47 ng/mg with JAR [2].
The corresponding values for `CN(C)CCCCN1C(=O)[C@H](c2ccc(Cl)cc2)N(Cc2ccc(Cl)cc2N)C(=O)c2cc(I)ccc21` are -136 ng/mg, 79 ng/mg and 32 ng/mg.
`C=CCOc1cc(Cl)ccc1CN1C(=O)c2cc(I)ccc2N(CCOCCOC)C(=O)[C@@H]1c1ccc(Cl)cc1`: the IC50 in test [4] is greater than 12.5 µM.
On to `COCCOCCN1C(=O)[C@H](c2ccc(Cl)cc2)N(Cc2ccc(Cl)cc2O)C(=O)c2cc(I)ccc21`, for which the Activity in the test on JAR [3] turned out to be 99 ng/mg; with JAR [1] it was 74 ng/mg; with JAR [2], 62.3 ng/mg.
The corresponding values for `CN1CCN(CCCCN2C(=O)[C@H](c3ccc(Cl)cc3)N(Cc3ccc(Cl)cc3N)C(=O)c3cc(I)ccc32)CC1` are 32 ng/mg, 125 ng/mg and 43 ng/mg.
The corresponding values for `C[C@H](c1cc(F)c(Cl)cc1N)N1C(=O)c2cc(I)ccc2N(CCN2CCOCC2)C(=O)[C@@H]1c1ccc(Cl)cc1` are 313 ng/mg, 110 ng/mg and 37 ng/mg.
`CN(C)CCCN1C(=O)[C@H](c2ccc(Cl)cc2)N(Cc2ccc(Cl)cc2N)C(=O)c2cc(I)ccc21`: the results for the Activity in the test on JAR [3], with JAR [1] and in the test on JAR [2] were -92 ng/mg, 68 ng/mg and 36 ng/mg, respectively.
The corresponding values for `C[C@H](c1cc(O)c(Cl)cc1N)N1C(=O)c2cc(I)ccc2N(CCN2CCOCC2)C(=O)[C@@H]1c1ccc(Cl)cc1` are 111 ng/mg, 54 ng/mg and 34 ng/mg.
On to `C[C@H](c1ccc(Cl)cc1N)N1C(=O)c2cc(I)ccc2N(CCN2CCOCC2)C(=O)[C@@H]1c1ccc(Cl)cc1`, for which the Activity turned out to be 395 ng/mg with JAR [3], 234 ng/mg in the test on JAR [1] and 79 ng/mg in the test with JAR [2].
The corresponding values for `CN1CCN(CCCN2C(=O)[C@H](c3ccc(Cl)cc3)N(Cc3ccc(Cl)cc3N)C(=O)c3cc(I)ccc32)CC1` are 385 ng/mg, 198 ng/mg and 57 ng/mg.
Consider `CC(c1ccc(Cl)cc1)N1C(=O)c2cc(I)ccc2N(CCCCC(=O)O)C(=O)[C@@H]1c1ccc(Cl)cc1` (stereo not given in full), for which the Activity in the test with JAR [3] was found to be 208.7 ng/mg; with JAR [1], 79.7 ng/mg; with JAR [2], 60 ng/mg; in the test with JAR [5] it was 484.3 ng/mg.
`Nc1cc(Cl)ccc1CN1C(=O)c2cc(I)ccc2N(CCCN2CCOCC2)C(=O)[C@@H]1c1ccc(Cl)cc1`: the Activity in the test on JAR [3] is 375 ng/mg; with JAR [1] it was 184 ng/mg; with JAR [2], 55 ng/mg.
